TCR-CD3 inh: human TCR-CD3 binding inhibition | TAMRA-labeled TCR probe fluorescence, biochemical | inhibition, % at 9.4 µM | hit rate 0.37% among 360,000 | AID 651800; in the data active = inhibition above about 19%;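 note: recombinant mutant TCR 2C K166C tagged with TAMRA read by polarization; 0% = receptor in buffer alone and 100% = receptor with positive control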
GSTO1 counter: blocks human GSTO1 in RBBP9 counter-screen | P78417 | recombinant GSTO1, activity-based probe fluorescence polarization | inhibition, % at 5.96 µM | hit rate 1.1% among 300,000 | AID 1974;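 active = inhibition above the campaign mean inhibition plus 3 SD, cut at about 35% in these data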;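 note: 0% = GSTO1-1 with DMSO and 100% = wells lacking GSTO1-1 enzyme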
TDP2 inh: blocks human TDP2 phosphodiesterase activity | O95551 | recombinant TDP2, T5PNP hydrolysis, p-nitrophenol absorbance 415 nm | inhibition, % at 12.8 µM | hit rate 0.34% among 370,000 | AID 720702;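 active = inhibition above the mean of all tested compounds plus 3 SD, set per campaign, cut at about 25% in these data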;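 note: 0% = DMSO with enzyme and 100% = buffer with substrate but no TDP2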
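Material: recombinant human TDP2; quantity: TDP2 enzyme at 120 nM final; medium: Tris-HCl pH 7.5 with MgCl2; compound: single concentration, 12.8 µM nominal, with 1% DMSO; incubation: 2 h enzyme incubation at 37 °C; signal: epi absorbance; measure: percent inhibition; benchmarks: high control without enzyme, low control DMSO plus TDP2; repeats: singlicate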
PAD4 FP inh: PAD4 (human) enzyme inhibition | recombinant PAD4, RCA probe fluorescence polarization | inhibition, % at 6.36 µM | hit rate 0.41% among 330,000;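 active = percent inhibition above a cutoff equal to the mean of all tested compounds plus 3 SD, cut at about 15% in these data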;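 note: 0% = PAD4 with RCA probe and DMSO and 100% = probe without PAD4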
SIAE inh: blocks human sialic acid acetylesterase; Q9HAT2; SIAE FP-Rh probe binding, fluorescence polarization; inhibition, % at 9.66 µM; AID 1053197; hit rate 0.69% among 370,000;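 active = inhibition above a cutoff: mean of compounds within the control limits plus 3 SD of those, cut at about 17% in these data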;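 note: 0% = plate median of compound wells and 100% = probe without SIAE protein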
Apaf-1 inh: human Apaf-1 inhibition. reconstituted apoptosome caspase-3 activity, DEVD-Rh110 fluorescence. inhibition, % at 20 µM. hit rate 0.71% among 330,000. AID 489030; active = inhibition of at least 40% at 20 µM;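 note: plate controls were DMSO wells for no effect and DEVD-CHO caspase inhibitor wells for full effect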
Target sequence (O14727 whole entry, looked up): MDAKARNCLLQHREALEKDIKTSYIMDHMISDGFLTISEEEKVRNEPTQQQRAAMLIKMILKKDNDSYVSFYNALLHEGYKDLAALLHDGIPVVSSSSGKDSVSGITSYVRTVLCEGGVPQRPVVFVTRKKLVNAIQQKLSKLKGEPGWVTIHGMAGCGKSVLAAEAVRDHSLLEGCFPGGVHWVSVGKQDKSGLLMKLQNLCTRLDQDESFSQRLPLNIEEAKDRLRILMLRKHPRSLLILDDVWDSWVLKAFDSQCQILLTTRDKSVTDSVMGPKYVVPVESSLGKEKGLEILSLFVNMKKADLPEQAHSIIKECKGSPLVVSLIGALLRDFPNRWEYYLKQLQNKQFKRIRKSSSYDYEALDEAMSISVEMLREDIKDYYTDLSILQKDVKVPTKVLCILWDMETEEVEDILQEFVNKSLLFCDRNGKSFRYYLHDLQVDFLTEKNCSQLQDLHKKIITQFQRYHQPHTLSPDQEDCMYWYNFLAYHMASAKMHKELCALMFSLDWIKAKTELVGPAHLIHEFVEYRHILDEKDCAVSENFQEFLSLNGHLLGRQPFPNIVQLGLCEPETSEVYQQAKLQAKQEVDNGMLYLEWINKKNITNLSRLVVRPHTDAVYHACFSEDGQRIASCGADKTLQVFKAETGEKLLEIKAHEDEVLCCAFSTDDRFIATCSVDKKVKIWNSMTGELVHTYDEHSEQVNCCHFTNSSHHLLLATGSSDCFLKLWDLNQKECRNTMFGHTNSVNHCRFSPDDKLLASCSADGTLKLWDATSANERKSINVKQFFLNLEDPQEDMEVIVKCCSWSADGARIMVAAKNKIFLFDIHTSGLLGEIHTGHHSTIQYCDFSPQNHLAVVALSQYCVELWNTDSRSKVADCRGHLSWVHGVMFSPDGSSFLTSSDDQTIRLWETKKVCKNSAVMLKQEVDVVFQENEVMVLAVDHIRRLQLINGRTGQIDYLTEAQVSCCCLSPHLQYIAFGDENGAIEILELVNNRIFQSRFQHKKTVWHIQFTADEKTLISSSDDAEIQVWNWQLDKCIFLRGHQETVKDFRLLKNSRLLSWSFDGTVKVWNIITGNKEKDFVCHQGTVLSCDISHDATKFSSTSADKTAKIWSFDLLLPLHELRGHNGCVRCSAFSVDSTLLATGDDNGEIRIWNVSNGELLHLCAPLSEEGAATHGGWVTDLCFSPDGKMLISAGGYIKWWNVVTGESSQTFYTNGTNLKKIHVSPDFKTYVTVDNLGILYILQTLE
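System – cell-free apoptosome with Apaf-1, procaspase-3 and caspase-9 · Buffer or medium – pH 7.5 Hepes buffer with CHAPS, BSA, DTT · Also added – cytochrome c with DEVD-Rh110 · Times – 30 min compound preincubation, 50 min activation, room temperature · Technique – Rh110 fluorescence intensity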
SIAE inh conf: human SIAE inhibition, confirmation; hit rate 13% among 2,300; inhibition, % at 9.66 µM; shares compounds with SIAE inh; SIAE FP-Rh activity-based probe, fluorescence polarization;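 active = mean inhibition of the replicates above the hit cutoff set in the primary screen, cut at about 17% in these data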;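 note: 0% = SIAE with DMSO and probe and 100% = probe without SIAE; inhibitors lower polarization as more probe stays unbound to SIAE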
* hit, by the source's call; nt = no result given; ! = a repeat was not active. Only some compounds are listed: those with a hit (about 2.4% of all), similar ones and a draw of the others.

SMILES	TCR-CD3 inh	GSTO1 counter	TDP2 inh	PAD4 FP inh	SIAE inh	Apaf-1 inh	SIAE inh conf
COC(=O)C1=C(NC(=O)COc2ccc(Cl)cc2Cl)CCS1	1	3	6	-7	20*	8	-2
CCOCCCNC(=O)CSCc1nc(-c2ccc(SC)cc2)oc1C	-2	4	1	0	3	-10	nt
O=C(N/N=C\c1cc(Br)ccc1O)c1ccc(S(=O)(=O)N2CCCCC2)cc1	15	-7	-4	-3	32*	-15	39*
COc1ccc(-n2c(COc3cccc(C)c3)n[nH]c2=S)cc1	-2	3	9	-3	19*	-2	-1
Cn1ccc2c(N3CCCC3)cc3c(c21)C1CCC3O1 (stereo not given)	5	nt	6	nt	20*	nt	-1
C=CCNc1nc(NCc2ccc(NC(C)=O)cc2)c2sc(-c3ccccc3)cc2n1	0	nt	1	nt	39*	nt	37*
Nc1nnc(SCC(=O)OCC(=O)Nc2ccccc2)s1	11	0	-5	-3	4	-10	nt
CCOc1ccc(NC(=O)c2sccc2-n2cccc2)cc1	-6	1	-2	-7	1	-4	nt
CCn1c(=O)n(CC)c2cc(N3CCCC3)c(NC(=O)c3ccc(F)cc3)cc21	1	-7	-7	-1	18*	13	3
COc1ccc(C(=O)NCC2(c3ccccc3)CCOCC2)cc1[N+](=O)[O-]	-7	-2	3	1	6	3	nt
CCN(CC)CCCN(C(=O)c1ccc(F)cc1)c1nc(-c2ccc(OC)cc2)cs1	0	3	-5	-1	24*	14	4
O=C(/C=C/c1ccc([N+](=O)[O-])cc1)c1ccco1	4	3	-9	-1	-3	-11	nt
CCOC(=O)N1CCN(c2ccc(C(C)=O)cc2F)CC1	9	-2	-5	1	-2	-5	nt
O=C(NCC1CCCO1)c1ccccc1 (stereo not given)	3	-4	3	-2	17*	-6	4
O=C(CCc1c[nH]c2ccccc12)NCCc1ccc2c(c1)OCCO2	-2	1	6	-1	17*	9	-2
C=CCN=C1NN=C(c2cc(C)n(CCOC)c2C)CS1	-2	-3	-5	4	10	8	nt
O=C(N/N=C/C(Br)=C/c1ccccc1)C(O)c1ccccc1 (stereo not given)	6	3	-4	5	-4	16	nt
CCn1c(CC(=O)Nc2cccc(Cl)c2Cl)nnc1SCCOc1ccc(OC)cc1	nt	-2	nt	-2	nt	2	nt
N#CCc1nn2c(-c3ccccc3)ccnc2c1C#N	1	-6	7	-15	-1	8	nt
O=C(Nc1ccc(F)cc1)N1CCCCCC1	-4	6	6	-3	18*	8	-2
COc1ccc(CC(C(=O)Nc2ccc(OC)cc2)c2nn[nH]n2)cc1 (stereo not given)	-9	3	-16	-1	26*	1	1
CCOC(=O)c1sc2ccc(S(=O)(=O)N3CCCCC3)cc2c1N	4	12	-5	-4	21*	37	-2
Cc1ccc(NC(=O)CSc2nccn2Cc2ccccc2)cc1C	1	-5	-1	0	18*	7	3
CC(Sc1ncnc2ccccc12)C(=O)Nc1ccc2c(c1)OCCO2 (stereo not given)	-1	4	5	-9	24*	-2	-1
COc1cc(/C=N/NC(=O)CSc2cc(C)c(Br)cc2C)ccc1O	4	6	-6	4	10	10	nt
SMILES	TCR-CD3 inh	GSTO1 counter	TDP2 inh	PAD4 FP inh	SIAE inh	Apaf-1 inh	SIAE inh conf
CN(c1ccccc1)c1nc(-n2ccnc2)nc(-n2ccnc2)n1	6	-3	-7	-6	-8	5	nt
O=C(N/N=C\c1ccc([N+](=O)[O-])o1)C1COc2ccccc2O1 (stereo not given)	6	28	6	-1	13	12	nt
CN(C)C(=O)N1CCN(C(=O)[C@H](CCc2ccccc2)NC(=O)[C@H]2O[C@@H](n3cnc4c(N)ncnc43)[C@H](O)[C@@H]2O)CC1	4	nt	5	nt	36*	nt	43*
C(=C\c1ccccc1)/CSc1nnc(-c2cccnc2)o1	-2	7	-1	0	21*	8	1
CCOc1ccc(/C=N/O)cc1	2	15	-6	2	-2	-1	nt
CC(Oc1ccc(Cl)cc1)C(=O)Nc1ccc(S(=O)(=O)Nc2nccs2)cc1 (stereo not given)	6	5	8	-3	-3	5	nt
O=C(NNC(=S)Nc1ccc(Cl)cc1Cl)c1cccnc1	-3	nt	-4	-6	20*	-11	2
CC(=O)c1ccc(OCC(=O)NC(=O)NC2CCCC2)cc1	3	nt	-2	nt	18*	nt	4
Cc1nc(Cl)c(N=Cc2cccc([N+](=O)[O-])c2)c(Cl)n1	3	3	4	-2	18*	11	0
COc1ccccc1C(=O)N1CCN(C(=O)[C@H]2O[C@@H](n3cnc4c(N)ncnc43)[C@H](O)[C@@H]2O)CC1	-6	nt	-6	nt	23*	nt	21*
O=[N+]([O-])c1cc(C(F)(F)F)ccc1NCCc1c[nH]c2ccc(O)cc12	-1	3	2	3	17*	22	2
O=C(NCC1CCCO1)c1nnc(Cc2ccc(F)cc2)o1 (stereo not given)	-2	7	-2	-4	18*	3	-5
COc1ccc(NC(=O)CN2CCC(Cc3ccccc3)CC2)cc1S(=O)(=O)N1CCOCC1	-5	3	3	-1	-5	6	nt
C=CCOC(=O)C1=C(C)NC(SCC(=O)NC(=O)OCC)=C(C#N)C1c1cccnc1 (stereo not given)	-6	2	-6	-1	18*!	-20	0
COc1ccc(OC)c(C(=O)COC(=O)C(CCSC)NC(=O)COc2ccccc2)c1 (stereo not given)	-5	-3	-12	-1	3	25	nt
COc1ccc(CN2C(=O)c3cccnc3C2=O)cc1S(=O)(=O)N1CCCC(C)C1 (stereo not given)	6	2	-5	-2	7	-8	nt
CCNC(=O)NC(=O)C(C)Sc1nnc(COc2ccccc2Cl)o1 (stereo not given)	4	10	0	0	29*	18	1
Cc1ccc(NC(=O)CCC(=O)N/N=C/c2cc([N+](=O)[O-])ccc2O)cc1	13	-2	-5	1	1	-1	nt
